In ChEMBL document CHEMBL3603743, “Design, synthesis and biological evaluation of saccharin-based N-hydroxybenzamides as histone deacetylases (HDACs) inhibitors” (Bioorg Med Chem, 2015):

Tests used:
MDA-MB-231 [1] = test: Induction of apoptosis in human MDA-MB-231 cells assessed as late apoptotic cells at 4 uM after 24 hrs using Annexin V-FITC and propidium iodide staining by flow cytometry (reference value: 4.04%); type: functional
Outline: (§1)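 MDA-MB-231 cells (1.2 × 10⁵) exposed to compound for 24 h, then harvested and washed in PBS. Cells resuspended in Annexin V-FITC binding buffer, stained with Annexin V-FITC plus propidium iodide for 10 min at room temperature, held on ice and analysed by flow cytometry.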

MDA-MB-231 [2] = test: Induction of apoptosis in human MDA-MB-231 cells assessed as early apoptotic cells at 1 uM after 24 hrs using Annexin V-FITC and propidium iodide staining by flow cytometry (reference value: 2.60%); type: functional; outline: as §1
MDA-MB-231 [3] = test: Induction of apoptosis in human MDA-MB-231 cells assessed as total apoptotic cells at 1 uM after 24 hrs using Annexin V-FITC and propidium iodide staining by flow cytometry; type: functional; outline: as §1
MDA-MB-231 [4] = test: Induction of apoptosis in human MDA-MB-231 cells assessed as late apoptotic cells at 1 uM after 24 hrs using Annexin V-FITC and propidium iodide staining by flow cytometry (reference value: 4.04%); type: functional; outline: as §1
MDA-MB-231 [5] = test: Induction of apoptosis in human MDA-MB-231 cells assessed as early apoptotic cells at 4 uM after 24 hrs using Annexin V-FITC and propidium iodide staining by flow cytometry (reference value: 2.60%); type: functional; outline: as §1
[6] = molecular target: Histone deacetylase (HDAC1 and HDAC2) (Homo sapiens, UniProt Q13547+Q92769); test: Inhibition of HDAC1/2 in human HeLa cells nuclear extracts using acetylated histone peptide as substrate after 30 mins by Color de Lys assay; type: cell-based
PC-3 = test: Antiproliferative activity against human PC3 cells after 48 hrs by MTT assay; type: functional, cell-based; conditions: PC-3, 48 h
MDA-MB-231 [7] = test: Antiproliferative activity against human MDA-MB-231 cells after 48 hrs by MTT assay; type: functional, cell-based; conditions: MDA-MB-231, 48 h
[8] = Antiproliferative activity against human KG1 cells after 48 hrs by MTT assay; type: functional, cell-based; conditions: KG-1, 48 h

Row | IC50 [6] [µM] | Structure (SMILES) | other results
1 | – | O=C(CCCCCCC(=O)Nc1ccccc1)NO [VORINOSTAT] | Activity (MDA-MB-231 [1]): 7.66%; Activity (MDA-MB-231 [2]): 8%; Activity (MDA-MB-231 [3]): 11.32%; Activity (MDA-MB-231 [4]): 3.32%; Activity (MDA-MB-231 [5]): 7.1%
2 | 0.419 | O=C(CCCN1C(=O)c2ccc(I)cc2S1(=O)=O)Nc1ccc(C(=O)NO)cc1 | –
3 | 0.523 | O=C(CCN1C(=O)c2ccc(I)cc2S1(=O)=O)Nc1ccc(C(=O)NO)cc1 | –
4 | 1.398 | O=C(NO)c1ccc(CN2C(=O)c3ccccc3S2(=O)=O)cc1 | –
5 | 0.3 | O=C(CCN1C(=O)c2ccccc2S1(=O)=O)Nc1ccc(C(=O)NO)cc1 | –
6 | > 5 | O=C(NO)c1ccc(CN2C(=O)c3ccc(NC(=O)c4ccc(-c5ccccc5)cc4)cc3S2(=O)=O)cc1 | –
7 | 1.7 | O=C(CCN1C(=O)c2ccc(-c3ccccc3)cc2S1(=O)=O)Nc1ccc(C(=O)NO)cc1 | IC50 (PC-3): 8.79 µM; Activity (MDA-MB-231 [1]): 9.86%; Activity (MDA-MB-231 [2]): 9.27%; Activity (MDA-MB-231 [3]): 16.76%; Activity (MDA-MB-231 [4]): 7.49%; IC50 (MDA-MB-231 [7]): 3.45 µM; IC50 [8]: 5.23 µM; Activity (MDA-MB-231 [5]): 13.48%
8 | 0.646 | O=C(NO)c1ccc(CN2C(=O)c3ccc(NC(=O)c4ccc(F)cc4)cc3S2(=O)=O)cc1 | –
9 | 2.65 | O=C(CCCCCN1C(=O)c2ccccc2S1(=O)=O)NCc1ccc(C(=O)NO)cc1 | –
10 | 1.66 | O=C(CCCN1C(=O)c2ccc([N+](=O)[O-])cc2S1(=O)=O)Nc1ccc(C(=O)NO)cc1 | –
11 | > 5 | O=C(CCCN1C(=O)c2ccccc2S1(=O)=O)Nc1cccc(C(=O)NO)c1 | –
12 | 1.71 | COc1cc(C(=O)Nc2ccc3c(c2)S(=O)(=O)N(Cc2ccc(C(=O)NO)cc2)C3=O)cc(OC)c1OC | –
13 | 0.38 | O=C(NO)c1ccc(CN2C(=O)c3ccc(NC(=O)c4ccccc4)cc3S2(=O)=O)cc1 | –
14 | 0.233 | O=C(CCCN1C(=O)c2ccccc2S1(=O)=O)Nc1ccc(C(=O)NO)cc1 | IC50 (PC-3): > 25 µM; Activity (MDA-MB-231 [1]): 5.35%; Activity (MDA-MB-231 [2]): 3.44%; Activity (MDA-MB-231 [3]): 7.5%; Activity (MDA-MB-231 [4]): 4.06%; IC50 (MDA-MB-231 [7]): 8.71 µM; Activity (MDA-MB-231 [5]): 4.7%
15 | > 5 | O=C(CCN1C(=O)c2ccccc2S1(=O)=O)Nc1cccc(C(=O)NO)c1 | –
16 | > 5 | O=C(CCCCCN1C(=O)c2ccc([N+](=O)[O-])cc2S1(=O)=O)Nc1cccc(C(=O)NO)c1 | –
17 | 1.413 | O=C(NO)c1ccc(CN2C(=O)c3ccc(NC(=O)c4ccc(C(F)(F)F)cc4)cc3S2(=O)=O)cc1 | –
18 | 1.335 | O=C(NO)c1ccc(CN2C(=O)c3ccc(I)cc3S2(=O)=O)cc1 | –
19 | 0.386 | O=C(NO)c1ccc(CN2C(=O)c3ccc(-c4ccccc4)cc3S2(=O)=O)cc1 | –
20 | > 5 | O=C(CCCCN1C(=O)c2ccccc2S1(=O)=O)Nc1cccc(C(=O)NO)c1 | –
21 | > 5 | O=C(CCCCN1C(=O)c2ccc(-c3ccccc3)cc2S1(=O)=O)Nc1ccc(C(=O)NO)cc1 | –
22 | 0.53 | O=C(Cc1ccccc1)Nc1ccc2c(c1)S(=O)(=O)N(Cc1ccc(C(=O)NO)cc1)C2=O | –
23 | 1.51 | O=C(CCCN1C(=O)c2ccc(-c3ccccc3)cc2S1(=O)=O)Nc1ccc(C(=O)NO)cc1 | IC50 (PC-3): > 25 µM; IC50 (MDA-MB-231 [7]): 9.9 µM; IC50 [8]: 11.6 µM
24 | > 5 | O=C(CCCCCN1C(=O)c2ccccc2S1(=O)=O)Nc1cccc(C(=O)NO)c1 | –
25 | 1.297 | Cc1ccc(/C=C/C(=O)Nc2ccc3c(c2)S(=O)(=O)N(Cc2ccc(C(=O)NO)cc2)C3=O)cc1 | –
26 | > 5 | O=C(NO)c1ccc(CN2C(=O)c3ccc([N+](=O)[O-])cc3S2(=O)=O)cc1 | –
27 | 2.79 | O=C(CCN1C(=O)c2ccccc2S1(=O)=O)NCc1ccc(C(=O)NO)cc1 | –
28 | 3.4 | O=C(CCCCN1C(=O)c2ccccc2S1(=O)=O)NCc1ccc(C(=O)NO)cc1 | –
29 | 2.02 | O=C(CCN1C(=O)c2ccc([N+](=O)[O-])cc2S1(=O)=O)Nc1ccc(C(=O)NO)cc1 | –
30 | 0.305 | O=C(CCCCN1C(=O)c2ccc(I)cc2S1(=O)=O)Nc1ccc(C(=O)NO)cc1 | –
